# Legend:
# [1] = tested on: Mast/stem cell growth factor receptor Kit (Homo sapiens), P10721 [D816V]; assay: Inhibition of KIT D816V mutant (unknown origin) assessed as remaining activity at 1 uM by Kinome scan method relative to control
# [2] = target: Tyrosine-protein kinase ABL1 (Homo sapiens) (UniProt P00519); assay: Inhibition of phosphorylated ABL1 (unknown origin) assessed as remaining activity at 1 uM by Kinome scan method relative to control
# [3] = target: Tyrosine-protein kinase Fer (Homo sapiens) (UniProt P16591); assay: Inhibition of FER (unknown origin) assessed as remaining activity at 1 uM by Kinome scan method relative to control
# [4] = target: Receptor-type tyrosine-protein kinase FLT3 (Homo sapiens) (UniProt P36888); assay: Inhibition of FLT3 (unknown origin) assessed as remaining activity at 1 uM by Kinome scan method relative to control
# [5] = tested on: Tyrosine-protein kinase ABL1 (Homo sapiens), P00519 [H396P]; assay: Inhibition of phosphorylated ABL1 H396P mutant (unknown origin) assessed as remaining activity at 1 uM by Kinome scan method relative to control
# [6] = target: Myotonin-protein kinase (Homo sapiens) (UniProt Q09013); assay: Inhibition of DMPK (unknown origin) assessed as remaining activity at 1 uM by Kinome scan method relative to control
# Chain of Myotonin-protein kinase (Homo sapiens) (Q09013 whole entry): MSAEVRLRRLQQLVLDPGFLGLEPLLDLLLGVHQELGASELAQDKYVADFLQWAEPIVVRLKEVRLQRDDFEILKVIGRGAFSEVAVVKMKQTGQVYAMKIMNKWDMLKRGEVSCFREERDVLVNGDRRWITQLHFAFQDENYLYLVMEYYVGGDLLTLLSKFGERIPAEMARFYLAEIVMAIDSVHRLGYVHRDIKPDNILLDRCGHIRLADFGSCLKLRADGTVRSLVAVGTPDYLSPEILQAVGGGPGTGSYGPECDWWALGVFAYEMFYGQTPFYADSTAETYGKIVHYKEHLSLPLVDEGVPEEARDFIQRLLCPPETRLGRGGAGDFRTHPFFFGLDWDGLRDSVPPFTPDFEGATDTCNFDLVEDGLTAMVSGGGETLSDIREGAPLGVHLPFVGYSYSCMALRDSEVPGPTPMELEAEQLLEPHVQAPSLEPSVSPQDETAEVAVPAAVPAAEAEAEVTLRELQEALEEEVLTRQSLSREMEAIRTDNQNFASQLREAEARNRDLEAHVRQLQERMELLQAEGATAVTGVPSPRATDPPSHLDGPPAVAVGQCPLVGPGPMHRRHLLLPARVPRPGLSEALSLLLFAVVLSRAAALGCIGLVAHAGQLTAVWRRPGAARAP
# [7] = target: Receptor-interacting serine/threonine-protein kinase 2 (Homo sapiens) (UniProt O43353); assay: Inhibition of RIPK2 (unknown origin) assessed as remaining activity at 1 uM by Kinome scan method relative to control
# [8] = target: Mitogen-activated protein kinase 6 (Homo sapiens) (UniProt Q16659); assay: Inhibition of ERK3 (unknown origin) assessed as remaining activity at 1 uM by Kinome scan method relative to control
# [9] = target: cGMP-dependent protein kinase 1 (Homo sapiens) (UniProt Q13976); assay: Inhibition of PRKG1 (unknown origin) assessed as remaining activity at 1 uM by Kinome scan method relative to control
# [10] = target: Phosphatidylinositol 4-kinase beta (Homo sapiens) (UniProt Q9UBF8); assay: Inhibition of PIK4CB (unknown origin) assessed as remaining activity at 1 uM by Kinome scan method relative to control
# Chain of Phosphatidylinositol 4-kinase beta (Homo sapiens) (Q9UBF8 2-816 limits assumed): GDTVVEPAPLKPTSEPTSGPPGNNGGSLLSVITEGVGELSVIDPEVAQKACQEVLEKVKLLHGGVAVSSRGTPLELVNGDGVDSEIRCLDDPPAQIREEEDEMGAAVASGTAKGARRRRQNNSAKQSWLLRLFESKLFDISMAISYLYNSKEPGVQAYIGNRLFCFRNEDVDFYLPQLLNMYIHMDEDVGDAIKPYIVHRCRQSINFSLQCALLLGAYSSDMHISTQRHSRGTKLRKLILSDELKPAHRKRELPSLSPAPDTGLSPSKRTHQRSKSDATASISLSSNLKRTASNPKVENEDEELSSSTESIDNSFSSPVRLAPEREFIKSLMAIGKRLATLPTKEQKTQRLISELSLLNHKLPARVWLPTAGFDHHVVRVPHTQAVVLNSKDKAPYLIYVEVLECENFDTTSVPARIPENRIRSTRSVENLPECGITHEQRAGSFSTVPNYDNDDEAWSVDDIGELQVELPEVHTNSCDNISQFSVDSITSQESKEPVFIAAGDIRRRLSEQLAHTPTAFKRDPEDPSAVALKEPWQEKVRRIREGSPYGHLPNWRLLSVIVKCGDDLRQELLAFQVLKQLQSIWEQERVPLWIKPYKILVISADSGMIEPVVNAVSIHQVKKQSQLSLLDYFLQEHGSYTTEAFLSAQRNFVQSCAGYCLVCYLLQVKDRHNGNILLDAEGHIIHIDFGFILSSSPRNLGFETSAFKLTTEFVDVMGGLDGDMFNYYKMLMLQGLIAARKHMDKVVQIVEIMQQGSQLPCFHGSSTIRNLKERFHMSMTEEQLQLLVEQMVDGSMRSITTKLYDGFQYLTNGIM
# [11] = target: T1, Serine/threonine-protein kinase 4 (Homo sapiens, UniProt Q13043); assay: Inhibition of recombinant His-tagged full-length MST1 (unknown origin) expressing in Escherichia coli assessed as MOB1a phosphorylation level incubated for 30 min in the presence of 100 uM ATP by immunoblot analysis
# T1 sequence (Q13043 whole entry): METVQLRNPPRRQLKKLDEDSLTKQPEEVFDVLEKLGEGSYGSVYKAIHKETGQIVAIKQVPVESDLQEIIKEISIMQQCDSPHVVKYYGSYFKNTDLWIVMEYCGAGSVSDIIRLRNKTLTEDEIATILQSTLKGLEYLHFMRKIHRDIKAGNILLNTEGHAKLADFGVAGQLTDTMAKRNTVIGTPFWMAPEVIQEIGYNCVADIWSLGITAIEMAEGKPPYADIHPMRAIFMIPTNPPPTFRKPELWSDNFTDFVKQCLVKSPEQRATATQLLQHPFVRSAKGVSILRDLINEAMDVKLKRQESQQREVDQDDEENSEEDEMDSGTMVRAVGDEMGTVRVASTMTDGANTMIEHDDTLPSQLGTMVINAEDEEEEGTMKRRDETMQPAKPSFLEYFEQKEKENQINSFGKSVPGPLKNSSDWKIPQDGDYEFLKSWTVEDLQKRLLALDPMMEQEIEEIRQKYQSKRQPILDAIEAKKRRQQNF
# [12] = tested on: Tyrosine-protein kinase ABL1 (Homo sapiens), P00519 [M351T]; assay: Inhibition of phosphorylated ABL1 M351T mutant (unknown origin) assessed as remaining activity at 1 uM by Kinome scan method relative to control
# [13] = target: Insulin receptor (Homo sapiens) (UniProt P06213); assay: Inhibition of INSR (unknown origin) assessed as remaining activity at 1 uM by Kinome scan method relative to control
# Chain of Insulin receptor (Homo sapiens) (P06213 28-758 limits assumed): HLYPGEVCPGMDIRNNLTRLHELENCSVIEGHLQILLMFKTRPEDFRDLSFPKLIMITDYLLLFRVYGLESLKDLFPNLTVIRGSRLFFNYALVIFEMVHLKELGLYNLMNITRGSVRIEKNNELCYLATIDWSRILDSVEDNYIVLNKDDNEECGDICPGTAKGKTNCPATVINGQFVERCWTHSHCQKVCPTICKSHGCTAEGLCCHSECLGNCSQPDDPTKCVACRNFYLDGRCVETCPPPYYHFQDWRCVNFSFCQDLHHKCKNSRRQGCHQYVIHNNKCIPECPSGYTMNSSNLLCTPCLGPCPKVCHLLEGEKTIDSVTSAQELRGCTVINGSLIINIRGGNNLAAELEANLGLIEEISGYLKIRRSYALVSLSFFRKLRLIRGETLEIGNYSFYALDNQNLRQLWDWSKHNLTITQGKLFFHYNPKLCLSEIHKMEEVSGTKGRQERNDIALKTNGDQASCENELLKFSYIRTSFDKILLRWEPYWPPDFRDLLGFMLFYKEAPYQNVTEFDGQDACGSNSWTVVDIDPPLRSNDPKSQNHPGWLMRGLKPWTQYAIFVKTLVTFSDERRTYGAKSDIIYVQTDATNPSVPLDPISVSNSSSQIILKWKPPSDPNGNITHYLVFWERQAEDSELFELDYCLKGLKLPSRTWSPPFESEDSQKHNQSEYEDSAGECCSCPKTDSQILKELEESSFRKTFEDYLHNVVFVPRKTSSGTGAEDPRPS
# Chain of Insulin receptor (Homo sapiens) (P06213 763-1382 limits assumed): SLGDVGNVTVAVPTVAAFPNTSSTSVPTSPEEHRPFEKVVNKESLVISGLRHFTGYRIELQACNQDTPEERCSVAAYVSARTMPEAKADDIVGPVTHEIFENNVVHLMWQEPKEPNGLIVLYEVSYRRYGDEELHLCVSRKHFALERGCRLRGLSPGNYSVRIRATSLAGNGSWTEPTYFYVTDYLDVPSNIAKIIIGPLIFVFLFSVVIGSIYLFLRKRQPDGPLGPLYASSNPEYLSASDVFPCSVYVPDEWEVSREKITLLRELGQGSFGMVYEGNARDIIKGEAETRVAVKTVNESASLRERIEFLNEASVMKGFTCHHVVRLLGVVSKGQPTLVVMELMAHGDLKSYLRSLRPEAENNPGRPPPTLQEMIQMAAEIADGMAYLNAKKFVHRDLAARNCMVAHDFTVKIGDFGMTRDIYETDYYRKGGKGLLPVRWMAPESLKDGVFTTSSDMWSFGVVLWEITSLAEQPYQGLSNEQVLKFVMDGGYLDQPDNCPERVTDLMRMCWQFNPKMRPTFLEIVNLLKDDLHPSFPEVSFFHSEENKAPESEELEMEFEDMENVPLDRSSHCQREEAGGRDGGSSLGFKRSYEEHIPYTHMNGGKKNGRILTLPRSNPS
# [14] = target: Ankyrin repeat and protein kinase domain-containing protein 1 (Homo sapiens) (UniProt Q8NFD2); assay: Inhibition of ANKK1 (unknown origin) assessed as remaining activity at 1 uM by Kinome scan method relative to control
# Procedure, shortened: (§1)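 Active-site-dependent competition-binding (KINOMEscan) panel of 468 kinases, test compound at 1 μM (from a 10 mM DMSO stock). Read-out is ctrl% = (test signal − positive control signal)/(negative control signal − positive control signal) × 100. DMSO is the negative control (100%) and a control compound is the positive control (0%). Lower ctrl% means tighter binding.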
# [15] = target: Proto-oncogene tyrosine-protein kinase receptor Ret (Homo sapiens) (UniProt P07949); assay: Inhibition of RET (unknown origin) assessed as remaining activity at 1 uM by Kinome scan method relative to control
# [16] = target: Ephrin type-B receptor 4 (Homo sapiens) (UniProt P54760); assay: Inhibition of EPHB4 (unknown origin) assessed as remaining activity at 1 uM by Kinome scan method relative to control
# [17] = target: Macrophage colony-stimulating factor 1 receptor (Homo sapiens) (UniProt P07333); assay: Inhibition of CSF1R-autoinhibited (unknown origin) assessed as remaining activity at 1 uM by Kinome scan method relative to control
# Procedure, shortened: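 Active-site-dependent competition-binding profiling (KINOMEscan) at 1 μM against a 468-kinase panel; compound supplied from a 10 mM DMSO stock. Read-out is ctrl% = (test signal − positive control signal)/(negative control signal − positive control signal) × 100. DMSO is the negative control (100%) and a control compound the positive control (0%). Lower ctrl% means tighter binding.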
# [18] = target: Ephrin type-A receptor 2 (Homo sapiens) (UniProt P29317); assay: Inhibition of EPHA2 (unknown origin) assessed as remaining activity at 1 uM by Kinome scan method relative to control
# Chain of Ephrin type-A receptor 2 (Homo sapiens) (P29317 whole entry): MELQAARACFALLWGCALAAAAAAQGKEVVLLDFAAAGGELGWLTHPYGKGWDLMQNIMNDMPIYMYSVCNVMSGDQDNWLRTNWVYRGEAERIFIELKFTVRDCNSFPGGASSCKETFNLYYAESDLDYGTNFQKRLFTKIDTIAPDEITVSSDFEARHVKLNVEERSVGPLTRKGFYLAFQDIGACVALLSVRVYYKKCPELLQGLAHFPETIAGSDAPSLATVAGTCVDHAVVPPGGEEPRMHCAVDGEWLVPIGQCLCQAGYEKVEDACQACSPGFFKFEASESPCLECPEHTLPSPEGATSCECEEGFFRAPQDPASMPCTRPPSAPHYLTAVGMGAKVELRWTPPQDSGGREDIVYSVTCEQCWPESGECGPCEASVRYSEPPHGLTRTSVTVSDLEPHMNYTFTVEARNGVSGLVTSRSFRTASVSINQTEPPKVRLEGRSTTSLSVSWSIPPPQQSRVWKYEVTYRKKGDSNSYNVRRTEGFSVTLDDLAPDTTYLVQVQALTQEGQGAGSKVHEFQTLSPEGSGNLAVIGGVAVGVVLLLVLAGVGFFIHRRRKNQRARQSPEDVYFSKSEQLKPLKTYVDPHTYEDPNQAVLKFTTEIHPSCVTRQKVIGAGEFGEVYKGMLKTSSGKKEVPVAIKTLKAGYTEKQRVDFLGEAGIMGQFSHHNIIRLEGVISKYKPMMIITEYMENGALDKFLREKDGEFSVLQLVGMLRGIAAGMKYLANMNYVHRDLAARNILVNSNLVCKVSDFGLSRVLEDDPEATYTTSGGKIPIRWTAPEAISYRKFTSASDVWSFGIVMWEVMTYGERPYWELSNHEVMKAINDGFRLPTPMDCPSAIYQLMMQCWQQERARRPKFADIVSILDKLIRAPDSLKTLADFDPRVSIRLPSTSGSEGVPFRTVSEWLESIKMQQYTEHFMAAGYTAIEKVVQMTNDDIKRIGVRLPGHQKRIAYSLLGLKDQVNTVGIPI
# [19] = target: Ephrin type-A receptor 6 (Homo sapiens) (UniProt Q9UF33); assay: Inhibition of EPHA6 (unknown origin) assessed as remaining activity at 1 uM by Kinome scan method relative to control
# [20] = target: Inhibitor of nuclear factor kappa-B kinase subunit beta (Homo sapiens) (UniProt O14920); assay: Inhibition of IKK-beta (unknown origin) assessed as remaining activity at 1 uM by Kinome scan method relative to control
# Chain of Inhibitor of nuclear factor kappa-B kinase subunit beta (Homo sapiens) (O14920 whole entry): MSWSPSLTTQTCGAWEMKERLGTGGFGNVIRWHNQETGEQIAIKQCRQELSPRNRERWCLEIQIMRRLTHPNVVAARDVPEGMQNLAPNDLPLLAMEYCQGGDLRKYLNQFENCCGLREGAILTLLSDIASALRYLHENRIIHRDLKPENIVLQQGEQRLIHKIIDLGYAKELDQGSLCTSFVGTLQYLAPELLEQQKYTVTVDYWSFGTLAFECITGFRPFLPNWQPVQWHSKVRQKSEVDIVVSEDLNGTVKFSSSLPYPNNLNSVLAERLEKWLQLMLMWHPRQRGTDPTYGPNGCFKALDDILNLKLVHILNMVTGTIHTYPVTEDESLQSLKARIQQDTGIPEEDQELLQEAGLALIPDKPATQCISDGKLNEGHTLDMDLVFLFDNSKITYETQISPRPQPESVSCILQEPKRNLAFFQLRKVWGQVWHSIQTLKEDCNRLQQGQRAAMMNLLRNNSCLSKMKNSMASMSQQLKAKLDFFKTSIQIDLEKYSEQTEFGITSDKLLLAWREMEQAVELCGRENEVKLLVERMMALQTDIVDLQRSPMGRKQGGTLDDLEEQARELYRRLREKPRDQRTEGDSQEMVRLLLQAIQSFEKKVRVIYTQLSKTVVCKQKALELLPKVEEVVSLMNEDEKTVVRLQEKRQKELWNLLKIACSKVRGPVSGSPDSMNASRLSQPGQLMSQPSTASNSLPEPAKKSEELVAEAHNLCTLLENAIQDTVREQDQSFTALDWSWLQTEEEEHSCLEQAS
# [21] = target: Calcium/calmodulin-dependent protein kinase type 1B (Homo sapiens) (UniProt Q6P2M8); assay: Inhibition of CAMK1B (unknown origin) assessed as remaining activity at 1 uM by Kinome scan method relative to control; procedure, shortened: as §1
# [22] = target: Dual specificity mitogen-activated protein kinase kinase 4 (Homo sapiens) (UniProt P45985); assay: Inhibition of MEK4 (unknown origin) assessed as remaining activity at 1 uM by Kinome scan method relative to control
# [23] = target: Cyclin-dependent kinase 14 (Homo sapiens) (UniProt O94921); assay: Inhibition of PFTK1 (unknown origin) assessed as remaining activity at 1 uM by Kinome scan method relative to control
# Chain of Cyclin-dependent kinase 14 (Homo sapiens) (O94921 whole entry): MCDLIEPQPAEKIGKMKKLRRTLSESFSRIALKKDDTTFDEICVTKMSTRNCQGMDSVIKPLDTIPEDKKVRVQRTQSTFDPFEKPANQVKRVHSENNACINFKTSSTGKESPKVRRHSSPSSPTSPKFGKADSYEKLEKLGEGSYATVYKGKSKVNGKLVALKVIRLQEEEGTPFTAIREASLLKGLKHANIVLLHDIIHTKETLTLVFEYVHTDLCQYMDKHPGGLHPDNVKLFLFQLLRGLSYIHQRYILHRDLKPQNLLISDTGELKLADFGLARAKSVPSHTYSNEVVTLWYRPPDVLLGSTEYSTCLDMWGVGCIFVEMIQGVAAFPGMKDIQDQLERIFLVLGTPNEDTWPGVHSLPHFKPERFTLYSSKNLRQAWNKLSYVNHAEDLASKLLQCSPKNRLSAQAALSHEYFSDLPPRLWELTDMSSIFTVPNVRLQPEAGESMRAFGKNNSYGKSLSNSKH
# [24] = target: Ribosomal protein S6 kinase beta-1 (Homo sapiens) (UniProt P23443); assay: Inhibition of S6K1 (unknown origin) assessed as remaining activity at 1 uM by Kinome scan method relative to control
smiles,measurement,setting,value
CN1C(=O)c2sccc2N(C)c2nc(Nc3ccc(S(N)(=O)=O)cc3)ncc21,Activity,[1],94%
same,Activity,[2],13%
same,Activity,[3],100%
same,Activity,[4],100%
same,Activity,[5],14%
same,Activity,[6],100%
same,Activity,[7],100%
same,Activity,[8],100%
same,Activity,[9],98%
same,Activity,[10],65%
same,IC50,[11],1230 nM
same,Activity,[12],5.5%
same,Activity,[13],98%
same,Activity,[14],41%
same,Activity,[15],100%
same,Activity,[16],61%
same,Activity,[17],87%
same,Activity,[18],99%
same,Activity,[19],99%
same,Activity,[20],100%
same,Activity,[21],84%
same,Activity,[22],100%
same,Activity,[23],100%
same,Activity,[24],100%

# — ChEMBL document CHEMBL5705905, “Pharmacological targeting of kinases MST1 and MST2 augments tissue repair and regeneration” (Sci Transl Med, 2016)
